Measured values published in ChEMBL document CHEMBL1126638, “Intracellular delivery of bioactive AZT nucleotides by aryl phosphate derivatives of AZT” (J Med Chem, 1993).

Assays:
CCRF-CEM [1] = test: Antiviral activity in HIV-2 infected CEM cells which are deficient in Thymidine Kinase; type: functional, cell-based; details: Homo sapiens
Method in brief: (§1)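 Cells at 5 × 10^5/mL infected with HIV-1 (III_B, stocks from infected MT-4 supernatants) or HIV-2 (ROD) at 100 CCID50 per mL, then mixed with compound dilutions. Giant cell formation recorded microscopically at day 4 (CEM). Viable MT-4 cells counted by trypan blue at day 5. EC50 is the concentration giving 50% protection against viral cytopathicity. Mean of two to four independent experiments.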

CCRF-CEM [2] = test: Anti HIV-1 activity in human lymphocyte CEM/0 cell line; type: functional, cell-based; method in brief: as §1
CCRF-CEM [3] = test: Anti HIV-2 activity in human lymphocyte CEM/0 cell line; type: functional, cell-based; method in brief: as §1
CCRF-CEM [4] = test: cytotoxic activity in CEM/0 cell line; type: functional; details: Homo sapiens
Method in brief: (§2)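 Mock-infected MT-4 or CEM cell cultures incubated with compound dilutions in the same format as the antiviral assay. CC50 is the concentration reducing viable cell number (MT-4, trypan blue, day 5) […] by 50%. Mean of two to four independent experiments.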

MT4 [5] = test: Anti HIV-2 activity in human lymphocyte MT-4 cell line; type: functional, cell-based; method in brief: as §1
MT4 [6] = test: cytotoxic activity in MT-4 cell line; type: functional; details: Homo sapiens; method in brief: as §2
MT4 [7] = test: Anti HIV-1 activity in human lymphocyte MT-4 cell line; type: functional, cell-based; method in brief: as §1
[8] = EC50 of HIV-2 in CEM/TK versus EC50 of HIV-2 in CEM/0; type: functional
Method in brief: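 Ratio of the HIV-2 EC50 in thymidine kinase-deficient CEM/TK⁻ cells to the HIV-2 EC50 in CEM/O cells. Both values come from the cytopathicity-protection assay.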

[9] = Selective index is the ratio of cytotoxic concentration to effective concentration against MT-4 cell line; type: functional, MT4
Method in brief: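 Selectivity index for HIV-2 in MT-4 cells is the CC50 (mock-infected cultures, trypan blue viable count at day 5) divided by the EC50 (protection of infected cultures from HIV-2 cytopathicity).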

SMILES | EC50 (CCRF-CEM [1]) [nM] | EC50 (CCRF-CEM [2]) [nM] | EC50 (CCRF-CEM [3]) [nM] | CC50 (CCRF-CEM [4]) [nM] | EC50 (MT4 [5]) [nM] | CC50 (MT4 [6]) [nM] | EC50 (MT4 [7]) [nM] | Ratio [8] | Selectivity index [9]
COC(=O)C(C)NP(=O)(OCC1OC(n2cc(C)c(=O)[nH]c2=O)CC1N=[N+]=[N-])Oc1ccc(C)cc1 (stereo not drawn) | 7000 | 65 | 56 | 43000 | 53 | 27000 | 51 | 125 | 509
CCCc1ccc(OP(=O)(NC(C)C(=O)OC)OCC2OC(n3cc(C)c(=O)[nH]c3=O)CC2N=[N+]=[N-])cc1 (stereo not drawn) | 3000 | 41 | 51 | 32700 | 45 | 28000 | 43 | 59 | 631
COC(=O)CNP(=O)(OCC1OC(n2cc(C)c(=O)[nH]c2=O)CC1N=[N+]=[N-])Oc1ccccc1 (stereo not drawn) | > 100000 | 97 | 230 | > 500000 | 200 | > 500000 | 160 | > 435 | >2500
COC(=O)C(C)NP(=O)(OCC1OC(n2cc(C)c(=O)[nH]c2=O)CC1N=[N+]=[N-])Oc1ccc(OC)cc1 (stereo not drawn) | 9000 | 57 | 65 | 42600 | 69 | 182000 | 71 | 138 | 2638
COC(=O)C(NP(=O)(OCC1OC(n2cc(C)c(=O)[nH]c2=O)CC1N=[N+]=[N-])Oc1ccccc1)C(C)C (stereo not drawn) | 13000 | 140 | 210 | 123000 | 87 | 205000 | 99 | 62 | 1891
CCc1ccc(OP(=O)(NC(C)C(=O)OC)OCC2OC(n3cc(C)c(=O)[nH]c3=O)CC2N=[N+]=[N-])cc1 (stereo not drawn) | 8700 | 48 | 60 | 31700 | 70 | 11000 | 68 | 145 | 153
COC(=O)C(C)NP(=O)(OCC1OC(n2cc(C)c(=O)[nH]c2=O)CC1N=[N+]=[N-])Oc1ccc(F)cc1 (stereo not drawn) | 3000 | 48 | 65 | 128000 | 54 | 206000 | 41 | 46 | 3815
Cc1cn([C@H]2C[C@H](N=[N+]=[N-])[C@@H](CO)O2)c(=O)[nH]c1=O [ZIDOVUDINE] | > 100000 | 3 | 4 | > 500000 |  | 6000 | 2 | > 28600 | 2000
COC(=O)C(Cc1ccccc1)NP(=O)(OCC1OC(n2cc(C)c(=O)[nH]c2=O)CC1N=[N+]=[N-])Oc1ccccc1 (stereo not drawn) | 10000 | 97 | 160 | 161000 | 110 | 208000 | 80 | 62 | 2356
CCCCCc1ccc(OP(=O)(NC(C)C(=O)OC)OCC2OC(n3cc(C)c(=O)[nH]c3=O)CC2N=[N+]=[N-])cc1 (stereo not drawn) | 8000 | 51 | 60 | 9000 | 74 | 7000 | 103 | 133 | 99
COC(=O)[C@H](C)NP(=O)(OC[C@H]1O[C@@H](n2cc(C)c(=O)[nH]c2=O)C[C@@H]1N=[N+]=[N-])Oc1ccccc1 (stereo partly drawn) | 12000 | 55 | 70 | 172000 | 7 | > 50000 | 6 | 171 | >5555
